Measurements: PMC6682096 (ACS Omega, 2019)
“Also recorded” adds a separate entry of the source.

What was measured:
[1] = tested on: insulin-resistant HepG2 cells; assay: 2-NBDG glucose uptake assay; assay type: cell-based, human; conditions: for relative glucose uptake percentage: insulin-stimulated 2-NBDG uptake
Procedure, shortened: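 Insulin-resistant HepG2 cells (grown in 10% FBS MEM; resistance induced by a previously reported method) treated with test compound at 12.5, 25 and 50 μM and stimulated with 10–6 M insulin. Uptake of the fluorescent glucose analogue 2-NBDG read fluorimetrically on a plate reader. Rosiglitazone (10 μM) served as reference. Triplicate experiments, mean ± standard deviation.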

[2] = tested on: IRS-1/PI3K/Akt signaling pathway in insulin-resistant HepG2 cells; assay: Western blot of IRS-1/PI3K/Akt signaling pathway; assay type: cell-based, human
[3] = tested on: PTP1B expression in insulin-resistant HepG2 cells; assay: Western blot of PTP1B expression level; assay type: cell-based, human; conditions: 24 h treatment
[4] = target: T1, PTP1B (Homo sapiens, UniProt P18031); assay: Enzyme kinetics of PTP1B inhibition; assay type: biochemical; conditions: for Ki: secondary plots
T1 sequence (P18031 1-435): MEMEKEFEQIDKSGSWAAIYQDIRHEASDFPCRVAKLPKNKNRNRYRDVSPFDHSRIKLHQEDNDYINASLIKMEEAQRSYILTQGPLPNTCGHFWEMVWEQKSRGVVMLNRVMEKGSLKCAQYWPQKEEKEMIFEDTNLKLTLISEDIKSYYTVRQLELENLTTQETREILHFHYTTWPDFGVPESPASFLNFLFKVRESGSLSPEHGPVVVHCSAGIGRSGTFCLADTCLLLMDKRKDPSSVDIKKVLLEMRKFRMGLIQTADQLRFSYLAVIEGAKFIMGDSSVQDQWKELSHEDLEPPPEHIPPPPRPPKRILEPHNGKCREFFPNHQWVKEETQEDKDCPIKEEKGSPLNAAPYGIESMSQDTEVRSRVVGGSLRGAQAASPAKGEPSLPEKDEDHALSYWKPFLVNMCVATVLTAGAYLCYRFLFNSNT
Procedure, shortened: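 Human recombinant PTP1B (0.5 unit) in pH 6.0 buffer (50 mM citrate, 0.1 M NaCl, 1 mM EDTA, 1 mM DTT) was preincubated with or without test compound for 10 min at 37 °C. pNPP substrate was then added at three concentrations and incubated for 20 min at 37 °C. NaOH stopped the reaction, and p-nitrophenol was read at 405 nm. Km and Vmax came from Lineweaver–Burk plots, with Dixon plots also used. Ki, Kic and Kiu came from secondary plots.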

[5] = target: T2, human monoamine oxidase A (hMAO-A) (Homo sapiens, UniProt P21397); assay: hMAO-A inhibition chemiluminescent assay; assay type: biochemical
T2 sequence (P21397 1-527): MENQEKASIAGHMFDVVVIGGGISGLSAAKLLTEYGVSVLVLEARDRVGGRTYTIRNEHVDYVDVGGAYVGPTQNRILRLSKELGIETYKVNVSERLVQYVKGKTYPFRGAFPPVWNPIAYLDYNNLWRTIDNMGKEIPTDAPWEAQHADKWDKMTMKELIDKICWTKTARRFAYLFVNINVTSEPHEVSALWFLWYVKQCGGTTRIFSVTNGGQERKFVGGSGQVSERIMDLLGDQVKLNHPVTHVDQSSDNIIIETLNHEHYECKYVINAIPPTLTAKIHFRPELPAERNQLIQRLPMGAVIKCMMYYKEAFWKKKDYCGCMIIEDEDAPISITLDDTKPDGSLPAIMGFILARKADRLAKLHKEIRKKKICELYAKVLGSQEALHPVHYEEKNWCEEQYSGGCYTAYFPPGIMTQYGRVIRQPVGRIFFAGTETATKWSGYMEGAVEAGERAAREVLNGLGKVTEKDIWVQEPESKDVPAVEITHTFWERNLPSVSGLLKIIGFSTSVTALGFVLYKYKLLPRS

[6] = target: T1, PTP1B; assay: PTP1B inhibition assay using pNPP; assay type: biochemical
[7] = tested on: HepG2 cells; assay: Cytotoxicity, cell viability by MTT assay; assay type: cell-based, human; conditions: up to 100 μM
Procedure, shortened: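 HepG2 cells were subcultured in MEM with 10% FBS, refreshing the medium every 48 h until confluent. They were then seeded in 96-well plates, and viability after test-compound exposure was assessed by MTT assay.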

[8] = tested on: PEPCK and G6Pase expression in insulin-resistant HepG2 cells; assay: Western blot of PEPCK and G6Pase expression levels; assay type: cell-based, human
[9] = target: T3, hMAO-A (Homo sapiens, UniProt P21397); assay: Enzyme kinetics of hMAO-A inhibition; assay type: biochemical; conditions: Lineweaver–Burk plot
T3 sequence (P21397 1-527): T2 sequence (P21397 1-527)
Procedure, shortened: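 hMAO-A activity measured by chemiluminescent MAO-Glo assay, with MAO substrate at three concentrations, with or without test compound. Lineweaver–Burk plots (with Dixon plots) gave Km, Vmax and inhibition mode. Ki, Kic and Kiu came from secondary plots.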

SMILES	insulin-stimulated glucose uptake ([1]; 10 μM, 2-NBDG)	expression of total IRS-1 and p-IRS-1 (Tyr 895) [2]	relative abundances of p-PI3K and p-Akt [2]	PTP1B expression [3]	relative glucose uptake percentage ([1]; 12.5 μM)	relative glucose uptake percentage ([1]; 25 μM)	relative glucose uptake percentage ([1]; 50 μM)	PTP1B inhibition type ([4]; Lineweaver–Burk plot)	Ki ([4]; PTP1B inhibition Ki value (Kic), binding constant of the inhibitor with the free enzyme)	Ki ([4]; PTP1B inhibition Ki value (Kiu), binding constant of the inhibitor with the enzyme–substrate complex)	IC50 [5]	IC50 [6]	cytotoxicity (cell viability) [7]	expressions of PEPCK and G6Pase [8]	hMAO-A inhibition type [9]
CN(CCOc1ccc(CC2SC(=O)NC2=O)cc1)c1ccccn1 (stereo not drawn) [Rosiglitazone, reference compound]	118.52%	–	–	–	–	–	–	–	–	–	–	–	–	–	–
COc1cc(O)c2c(O)c3c(=O)cc(C)oc3cc2c1 [rubrofusarin]	–	dose-dependently increased the expression of total IRS-1 and p-IRS-1 (Tyr 895)	in a dose-dependent manner increased the relative abundances of p-PI3K and p-Akt	inhibited PTP1B expression in a dose-dependent manner; also recorded: at 50 μM concentration significantly reduced the expression	68.54%	81.27%	98.47%	mixed-competitive	6.99 µM	18.3 µM	5.9 ± 0.99 µM	17 ± 0.49 µM	showed toxicity at 100 μM; also recorded: nontoxic up to a 50 μM concentration	downregulate the expressions of PEPCK and G6Pase	mixed-competitive
